Measurements as given in ChEMBL document CHEMBL4312003, “Optimization of biaryloxazolidinone as promising antibacterial agents against antibiotic-susceptible and antibiotic-resistant gram-positive bacteria” (Eur J Med Chem, 2020).
Converted amounts (≈) assume the structure as drawn.

Key:
HepG2 = experiment: Cytotoxicity against human HepG2 cells assessed as reduction in cell viability incubated for 48 hrs by MTT assay; assay type: cell-based; details: HepG2, 48 h
How it was run: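 HepG2 cells were grown in RPMI1640 with 10% FBS and plated at about 4×10^4 cells/well in MEM. After 24 h at 37 °C in 5% CO2, compounds were added at the indicated final concentrations for 48 h. MTT was added (0.5 mg/mL final) for 4 h at 37 °C and the formazan dissolved in DMSO. Absorbance was read at 492 nm (630 nm reference). Each compound was tested three times; IC50 given as mean ± SD.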

Staphylococcus aureus [1] = experiment: Antibacterial activity against clinical isolates of methicillin-sensitive Staphylococcus aureus assessed as reduction in bacterial cell growth by CLSI protocol based broth microdilution method; assay type: functional
How it was run: (§1)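 Broth liquid microdilution per CLSI guidelines; isolates identified on an automated MicroScan system before testing. MIC taken as lowest concentration giving total inhibition of bacterial growth, reported in μg/mL. S. aureus ATCC29213 run as the control strain.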

Enterococcus faecium [2] = experiment: Antibacterial activity against clinical isolates of vancomycin-resistant Enterococcus faecium assessed as complete reduction in bacterial cell growth by CLSI protocol based broth liquid microdilution method; assay type: functional; how it was run: as §1
Enterococcus faecalis [3] = experiment: Antibacterial activity against clinical isolates of linezolid-resistant Enterococcus faecalis assessed as complete reduction in bacterial cell growth by CLSI protocol based broth liquid microdilution method; assay type: functional; how it was run: as §1
[4] = Stability in simulated gastric acid assessed as compound remaining at pH 1.2 incubated for 1.5 hrs; assay type: ADME; details: read-out: Stability
Staphylococcus aureus [5] = experiment: Antibacterial activity against methicillin-resistant Staphylococcus aureus assessed as complete reduction in bacterial cell growth by CLSI protocol based broth liquid microdilution method; assay type: functional; how it was run: as §1
[6] = Stability in simulated gastric acid assessed as compound remaining at pH 1.2 incubated for 2 hrs; assay type: ADME; details: read-out: Stability
Enterococcus faecalis [7] = experiment: Antibacterial activity against linezolid-resistant Enterococcus faecalis assessed as complete reduction in bacterial cell growth by CLSI protocol based broth liquid microdilution method; assay type: functional; how it was run: as §1
Staphylococcus aureus [8] = experiment: Antibacterial activity against methicillin-sensitive Staphylococcus aureus assessed as complete reduction in bacterial cell growth by CLSI protocol based broth liquid microdilution method; assay type: functional; how it was run: as §1
[9] = Stability in simulated gastric acid assessed as compound remaining at pH 1.2 incubated for 0.5 hrs; assay type: ADME; details: read-out: Stability
Staphylococcus aureus [10] = experiment: Antibacterial activity against Staphylococcus aureus ATCC 29213 assessed as complete reduction in bacterial cell growth by CLSI protocol based broth liquid microdilution method; assay type: functional; how it was run: as §1
[11] = Stability in simulated gastric acid assessed as compound remaining at pH 1.2 incubated for 1 hr; assay type: ADME; details: read-out: Stability
Enterococcus faecium [12] = experiment: Antibacterial activity against vancomycin-resistant Enterococcus faecium assessed as complete reduction in bacterial cell growth by CLSI protocol based broth liquid microdilution method; assay type: functional; how it was run: as §1
MAO-A = target: T1, MAO-A (Homo sapiens, UniProt P21397); experiment: Inhibition of recombinant human MAO-A (active motif 31502) at 30 uM using luciferin as substrate incubated for 15 mins followed by substrate addition and measured after 60 mins by luminescence based method relative to control; details: probe luciferin
T1 sequence (P21397 whole entry): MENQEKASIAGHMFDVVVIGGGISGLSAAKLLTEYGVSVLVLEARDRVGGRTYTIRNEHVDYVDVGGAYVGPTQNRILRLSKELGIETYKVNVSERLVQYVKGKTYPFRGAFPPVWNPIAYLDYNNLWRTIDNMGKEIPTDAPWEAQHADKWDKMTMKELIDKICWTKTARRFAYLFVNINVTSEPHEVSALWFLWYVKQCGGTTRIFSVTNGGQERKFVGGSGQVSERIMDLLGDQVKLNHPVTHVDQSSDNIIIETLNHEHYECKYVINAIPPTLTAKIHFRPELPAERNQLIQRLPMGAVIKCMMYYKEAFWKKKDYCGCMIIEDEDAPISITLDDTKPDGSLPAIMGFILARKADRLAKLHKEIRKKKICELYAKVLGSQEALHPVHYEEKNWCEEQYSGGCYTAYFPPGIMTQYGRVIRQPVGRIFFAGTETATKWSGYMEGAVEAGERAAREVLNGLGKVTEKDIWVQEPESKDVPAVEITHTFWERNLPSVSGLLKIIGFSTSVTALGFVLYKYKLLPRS
How it was run: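 Recombinant human MAO-A was measured with the MAO-Glo kit, modified. Compounds were in DMSO (1% DMSO final) and preincubated with enzyme 15 min at room temperature. Luciferin-derivative substrate was then added and the reaction run 60 min at room temperature. Luciferase detection reagent was added for 20 min and luminescence read. Buffer without enzyme served as the 100% inhibition control; DMSO alone as the no-inhibition control. Percent inhibition = (Max − signal)/(Max − Min)×100.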

[13] = Stability in human liver microsomes assessed as half life at 1.5 uM preincubated for 5 mins with NADPH and measured after 45 mins by LC/MS analysis; assay type: ADME, Microsome; details: microsomes, 0.75 h, 1.5 µM
How it was run: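 Compound solution at 1.5 µM with 0.75 mg/mL microsomes (before NADPH addition) was preincubated 5 min at 37 °C. Reactions were started with NADPH (6 mM stock). Samples were quenched with acetonitrile containing internal standard at 0, 5, 15, 30 and 45 min, then centrifuged, and the supernatant was diluted with water for LC/MS. Runs were in duplicate. T1/2 = ln2/k from the log-linear slope, and CLint was derived from T1/2.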

CC(=O)NC[C@H]1CN(c2ccc(-c3ccc(/C=N/N4CCN(C)CC4)c(O)c3)c(F)c2)C(=O)O1
IC50 (HepG2): > 25 µM | MIC (Staphylococcus aureus [1]): 0.5 to 1 µg/mL (≈ 1.06 to 2.13 µM) | MIC (Enterococcus faecium [2]): 1 µg/mL (≈ 2.13 µM) | MIC (Enterococcus faecalis [3]): 1 µg/mL (≈ 2.13 µM) | remaining at 1.5 h [4]: 12.2% | MIC (Staphylococcus aureus [5]): 0.125 µg/mL (≈ 0.266 µM) | remaining at 2 h [6]: 5.3% | MIC (Enterococcus faecalis [7]): 0.25 µg/mL (≈ 0.532 µM) | MIC (Staphylococcus aureus [8]): 0.12 µg/mL (≈ 0.256 µM) | remaining at 0.5 h [9]: 69.8% | MIC (Staphylococcus aureus [10]): 0.125 µg/mL (≈ 0.266 µM) | remaining at 1 h [11]: 35% | MIC (Enterococcus faecium [12]): 0.25 µg/mL (≈ 0.532 µM)

CCC(=O)N1CCN(/N=C/c2ccc(-c3ccc(N4C[C@H](CNC(C)=O)OC4=O)cc3F)cc2O)CC1
MIC (Staphylococcus aureus [1]): 1 to 2 µg/mL (≈ 1.95 to 3.91 µM) | MIC (Enterococcus faecium [2]): 1 to 2 µg/mL (≈ 1.95 to 3.91 µM) | MIC (Enterococcus faecalis [3]): 1 to 2 µg/mL (≈ 1.95 to 3.91 µM) | MIC (Staphylococcus aureus [5]): 0.25 µg/mL (≈ 0.489 µM) | MIC (Enterococcus faecalis [7]): 0.25 µg/mL (≈ 0.489 µM) | MIC (Staphylococcus aureus [8]): 0.25 µg/mL (≈ 0.489 µM) | MIC (Staphylococcus aureus [10]): 0.25 µg/mL (≈ 0.489 µM) | MIC (Enterococcus faecium [12]): 0.25 µg/mL (≈ 0.489 µM)

CC(=O)NC[C@H]1CN(c2ccc(-c3ccc(/C=N/N4CCN(C)CC4)c(C(F)(F)F)c3)c(F)c2)C(=O)O1
MIC (Staphylococcus aureus [5]): 2 µg/mL (≈ 3.83 µM) | MIC (Enterococcus faecalis [7]): 2 µg/mL (≈ 3.83 µM) | MIC (Staphylococcus aureus [8]): 2 µg/mL (≈ 3.83 µM) | MIC (Staphylococcus aureus [10]): 2 µg/mL (≈ 3.83 µM) | MIC (Enterococcus faecium [12]): 2 µg/mL (≈ 3.83 µM)

CC(=O)NC[C@H]1CN(c2ccc(-c3ccc(/C=N/N4CCNCC4)c(C)c3)c(F)c2)C(=O)O1
MIC (Staphylococcus aureus [5]): 0.5 µg/mL (≈ 1.1 µM) | MIC (Enterococcus faecalis [7]): 0.5 µg/mL (≈ 1.1 µM) | MIC (Staphylococcus aureus [8]): 0.5 µg/mL (≈ 1.1 µM) | MIC (Staphylococcus aureus [10]): 0.5 µg/mL (≈ 1.1 µM) | MIC (Enterococcus faecium [12]): 0.5 µg/mL (≈ 1.1 µM)

CC(=O)NC[C@H]1CN(c2ccc(-c3ccc(/C=N/N4CC[S+]([O-])CC4)cn3)c(F)c2)C(=O)O1
MIC (Staphylococcus aureus [5]): 1 µg/mL (≈ 2.11 µM) | MIC (Enterococcus faecalis [7]): 2 µg/mL (≈ 4.22 µM) | MIC (Staphylococcus aureus [8]): 2 µg/mL (≈ 4.22 µM) | MIC (Staphylococcus aureus [10]): 2 µg/mL (≈ 4.22 µM) | MIC (Enterococcus faecium [12]): 2 µg/mL (≈ 4.22 µM)

CC(=O)NC[C@H]1CN(c2ccc(-c3ccc(/C=N/N4CCS(=O)(=O)CC4)c(O)c3)c(F)c2)C(=O)O1
MIC (Staphylococcus aureus [1]): 1 to 2 µg/mL (≈ 1.98 to 3.96 µM) | MIC (Enterococcus faecium [2]): 1 to 2 µg/mL (≈ 1.98 to 3.96 µM) | MIC (Enterococcus faecalis [3]): 1 to 2 µg/mL (≈ 1.98 to 3.96 µM) | MIC (Staphylococcus aureus [5]): 0.25 µg/mL (≈ 0.496 µM) | MIC (Enterococcus faecalis [7]): 0.25 µg/mL (≈ 0.496 µM) | MIC (Staphylococcus aureus [8]): 0.25 µg/mL (≈ 0.496 µM) | MIC (Staphylococcus aureus [10]): 0.125 µg/mL (≈ 0.248 µM) | inhibition at 1 h, 30 µM (MAO-A): 67% | MIC (Enterococcus faecium [12]): 0.25 µg/mL (≈ 0.496 µM)

CC(=O)NC[C@H]1CN(c2ccc(N3CCOCC3)c(F)c2)C(=O)O1 [LINEZOLID]
IC50 (HepG2): > 25 µM | MIC (Staphylococcus aureus [1]): 1 to 4 µg/mL (≈ 2.96 to 11.9 µM) | MIC (Enterococcus faecium [2]): 1 to 4 µg/mL (≈ 2.96 to 11.9 µM) | Stability [13]: Stable | MIC (Enterococcus faecalis [3]): > 16 µg/mL | MIC (Staphylococcus aureus [5]): 1 µg/mL (≈ 2.96 µM) | MIC (Enterococcus faecalis [7]): > 16 µg/mL | MIC (Staphylococcus aureus [8]): 1 µg/mL (≈ 2.96 µM) | MIC (Staphylococcus aureus [10]): 1 µg/mL (≈ 2.96 µM) | MIC (Enterococcus faecium [12]): 2 µg/mL (≈ 5.93 µM)

CC(=O)NC[C@H]1CN(c2ccc(-c3ccc(/C=N/N4CCN(C)CC4)c(C)c3)c(F)c2)C(=O)O1
MIC (Staphylococcus aureus [5]): 0.5 µg/mL (≈ 1.07 µM) | MIC (Enterococcus faecalis [7]): 0.5 µg/mL (≈ 1.07 µM) | MIC (Staphylococcus aureus [8]): 0.5 µg/mL (≈ 1.07 µM) | MIC (Staphylococcus aureus [10]): 0.5 µg/mL (≈ 1.07 µM) | MIC (Enterococcus faecium [12]): 0.5 µg/mL (≈ 1.07 µM)

CC(=O)NC[C@H]1CN(c2ccc(-c3ccc(/C=N/N4CCS(=O)(=O)CC4)cn3)c(F)c2)C(=O)O1
MIC (Staphylococcus aureus [5]): 1 µg/mL (≈ 2.04 µM) | MIC (Enterococcus faecalis [7]): 1 µg/mL (≈ 2.04 µM) | MIC (Staphylococcus aureus [8]): 1 µg/mL (≈ 2.04 µM) | MIC (Staphylococcus aureus [10]): 2 µg/mL (≈ 4.09 µM) | MIC (Enterococcus faecium [12]): 1 µg/mL (≈ 2.04 µM)

CC(=O)NC[C@H]1CN(c2ccc(-c3ccc(/C=N/N4CCSCC4)c(C)c3)c(F)c2)C(=O)O1
MIC (Staphylococcus aureus [5]): 1 µg/mL (≈ 2.13 µM) | MIC (Enterococcus faecalis [7]): 2 µg/mL (≈ 4.25 µM) | MIC (Staphylococcus aureus [8]): 1 µg/mL (≈ 2.13 µM) | MIC (Staphylococcus aureus [10]): 2 µg/mL (≈ 4.25 µM) | MIC (Enterococcus faecium [12]): 1 µg/mL (≈ 2.13 µM)

CC(=O)NC[C@H]1CN(c2ccc(-c3ccc(/C=N/N4CCCCC4)c(F)c3)c(F)c2)C(=O)O1
MIC (Staphylococcus aureus [5]): 0.25 µg/mL (≈ 0.548 µM) | MIC (Enterococcus faecalis [7]): 0.5 µg/mL (≈ 1.1 µM) | MIC (Staphylococcus aureus [8]): 0.25 µg/mL (≈ 0.548 µM) | MIC (Staphylococcus aureus [10]): 0.25 µg/mL (≈ 0.548 µM) | MIC (Enterococcus faecium [12]): 0.5 µg/mL (≈ 1.1 µM)

CC(=O)NC[C@H]1CN(c2ccc(-c3ccc(/C=N/N4CCOCC4)c(O)c3)c(F)c2)C(=O)O1
MIC (Staphylococcus aureus [5]): 0.25 µg/mL (≈ 0.548 µM) | MIC (Enterococcus faecalis [7]): 0.25 µg/mL (≈ 0.548 µM) | MIC (Staphylococcus aureus [8]): 0.25 µg/mL (≈ 0.548 µM) | MIC (Staphylococcus aureus [10]): 0.25 µg/mL (≈ 0.548 µM) | MIC (Enterococcus faecium [12]): 0.25 µg/mL (≈ 0.548 µM)

CC(=O)NC[C@H]1CN(c2ccc(-c3ccc(/C=N/N4CCNCC4)nc3)c(F)c2)C(=O)O1
MIC (Staphylococcus aureus [5]): 0.5 µg/mL (≈ 1.14 µM) | MIC (Enterococcus faecalis [7]): 0.5 µg/mL (≈ 1.14 µM) | MIC (Staphylococcus aureus [8]): 1 µg/mL (≈ 2.27 µM) | MIC (Staphylococcus aureus [10]): 0.5 µg/mL (≈ 1.14 µM) | MIC (Enterococcus faecium [12]): 0.5 µg/mL (≈ 1.14 µM)

CC(=O)NC[C@H]1CN(c2ccc(-c3ccc(/C=N/N4CCSCC4)c(C(F)(F)F)c3)c(F)c2)C(=O)O1
MIC (Staphylococcus aureus [5]): 2 µg/mL (≈ 3.81 µM) | MIC (Enterococcus faecalis [7]): 2 µg/mL (≈ 3.81 µM) | MIC (Staphylococcus aureus [8]): 2 µg/mL (≈ 3.81 µM) | MIC (Staphylococcus aureus [10]): 2 µg/mL (≈ 3.81 µM) | MIC (Enterococcus faecium [12]): 2 µg/mL (≈ 3.81 µM)
